# ChEMBL document CHEMBL4350962, “Expanding the Chemical Space of Withaferin A by Incorporating Silicon To Improve Its Clinical Potential on Human Ovarian Carcinoma Cells” (J Med Chem, 2019)
# Activity calls are given as the source filed them. The calls are words filed in the database; no cut-off is given here.
# Key:
# [1] = Selectivity index, ratio of IC50 for human ARPE19 cells to IC50 for cisplatin-sensitive human A2780 cells; assay type: toxicity; conditions: ARPE19 cells versus cisplatin-sensitive A2780 cells, read-out: Ratio IC50
# ARPE-19 = test: Cytotoxicity against human ARPE19 cells measured after 96 hrs by MTT assay; assay type: cell-based; conditions: ARPE-19, 96 h
# Outline: (§1)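 Cells kept in DMEM or RPMI 1640 with 10% FBS and 5% penicillin-streptomycin at 37 °C, 5% CO2, seeded at 1 x 10⁴ cells/mL and left 24 h to adhere. Compounds or vehicle added over a concentration range for 96 h, then MTT 4 h; formazan dissolved in DMSO, absorbance read at 540 nm relative to control. IC50 given as mean ± SD of three independent experiments in duplicate.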
# [2] = (§2) Antiproliferative activity against cisplatin-resistant human A2780/CP70 cells measured after 96 hrs by MTT assay; assay type: functional; conditions: A2780/CP70, 96 h; outline: as §1
# [3] = Selectivity index, ratio of IC50 for human ARPE19 cells to IC50 for cisplatin-resistant human A2780/CP70 cells; assay type: toxicity; conditions: ARPE19 cells versus cisplatin-resistant A2780/CP70 cells, read-out: Ratio IC50
# A2780 = test: Antiproliferative activity against cisplatin-sensitive human A2780 cells measured after 96 hrs by MTT assay; assay type: functional, cell-based; conditions: for IC50: A2780, 96 h; outline: as §1
# Homo sapiens = species: Homo sapiens; test: as §2; assay type: functional; outline: as §1
IC50 (A2780),Compound,selectivity ratio [1],IC50 (ARPE-19),IC50 [2],selectivity ratio [3],Activity (Homo sapiens),Activity (A2780)
33 nM,C=C[Si](C)(C)OCC1=C(C)C[C@H]([C@@H](C)[C@H]2CC[C@H]3[C@@H]4C[C@H]5O[C@]56[C@@H](O[Si](C)(C)C=C)C=CC(=O)[C@]6(C)[C@H]4CC[C@]23C)OC1=O,2.8,92 nM,27.5 nM,3.4,,
10 nM,CCCCCCCC[Si](C)(C)OCC1=C(C)C[C@H]([C@@H](C)[C@H]2CC[C@H]3[C@@H]4C[C@H]5O[C@]56[C@@H](O)C=CC(=O)[C@]6(C)[C@H]4CC[C@]23C)OC1=O,3.2,32 nM,33 nM,1,,
27 nM,C=C[Si](C)(C)OCC1=C(C)C[C@H]([C@@H](C)[C@H]2CC[C@H]3[C@@H]4C[C@H]5O[C@]56[C@@H](O)C=CC(=O)[C@]6(C)[C@H]4CC[C@]23C)OC1=O,3.2,86 nM,31 nM,2.8,,
,CC1=C(CO[Si](C)(c2ccccc2)c2ccccc2)C(=O)O[C@@H]([C@@H](C)[C@H]2CC[C@H]3[C@@H]4C[C@H]5O[C@]56C(O[Si](C)(c5ccccc5)c5ccccc5)C=CC(=O)[C@]6(C)[C@H]4CC[C@]23C)C1 (stereo partly specified),,,,,inactive,
,CCCCCC[Si](CCCCCC)(CCCCCC)OCC1=C(C)C[C@H]([C@@H](C)[C@H]2CC[C@H]3[C@@H]4C[C@H]5O[C@]56C(=O)C=CC(=O)[C@]6(C)[C@H]4CC[C@]23C)OC1=O,,,,,inactive,inactive
59 nM,CC1=C(CO[Si](C)(C)c2ccccc2)C(=O)O[C@@H]([C@@H](C)[C@H]2CC[C@H]3[C@@H]4C[C@H]5O[C@]56C(=O)C=CC(=O)[C@]6(C)[C@H]4CC[C@]23C)C1,39.1,2300 nM,> 100 nM,,,
,CCC[Si](CCC)(CCC)OCC1=C(C)C[C@H]([C@@H](C)[C@H]2CC[C@H]3[C@@H]4C[C@H]5O[C@]56[C@@H](O[Si](CCC)(CCC)CCC)C=CC(=O)[C@]6(C)[C@H]4CC[C@]23C)OC1=O,,,,,inactive,inactive
22 nM,CC1=C(CO[Si](C)(c2ccccc2)c2ccccc2)C(=O)O[C@@H]([C@@H](C)[C@H]2CC[C@H]3[C@@H]4C[C@H]5O[C@]56[C@@H](O)C=CC(=O)[C@]6(C)[C@H]4CC[C@]23C)C1,3.2,70 nM,28.3 nM,2.5,,
35 nM,CC1=C(CO[Si](C)(c2ccccc2)c2ccccc2)C(=O)O[C@@H]([C@@H](C)[C@H]2CC[C@H]3[C@@H]4C[C@H]5O[C@]56C(=O)C=CC(=O)[C@]6(C)[C@H]4CC[C@]23C)C1,58.6,2050 nM,> 100 nM,,,
2.9 nM,CC1=C(CO[Si](C)(C)c2ccccc2)C(=O)O[C@@H]([C@@H](C)[C@H]2CC[C@H]3[C@@H]4C[C@H]5O[C@]56[C@@H](O[Si](C)(C)c5ccccc5)C=CC(=O)[C@]6(C)[C@H]4CC[C@]23C)C1,107,309 nM,29 nM,10.7,,
41 nM,CC1=C(CO[Si](C)(C)C)C(=O)O[C@@H]([C@@H](C)[C@H]2CC[C@H]3[C@@H]4C[C@H]5O[C@]56C(=O)C=CC(=O)[C@]6(C)[C@H]4CC[C@]23C)C1,20,820 nM,68.8 nM,11.9,,
32 nM,CCC[Si](CCC)(CCC)OCC1=C(C)C[C@H]([C@@H](C)[C@H]2CC[C@H]3[C@@H]4C[C@H]5O[C@]56[C@@H](O)C=CC(=O)[C@]6(C)[C@H]4CC[C@]23C)OC1=O,0.9,30 nM,3.6 nM,8.3,,
32.7 nM,CC1=C(CO)C(=O)O[C@@H]([C@@H](C)[C@H]2CC[C@H]3[C@@H]4C[C@H]5O[C@]56[C@@H](O)C=CC(=O)[C@]6(C)[C@H]4CC[C@]23C)C1 [WITHAFERIN A],1.1,37 nM,32 nM,1.2,,
20 nM,CC1=C(CO[Si](C)(C)C(C)C)C(=O)O[C@@H]([C@@H](C)[C@H]2CC[C@H]3[C@@H]4C[C@H]5O[C@]56[C@@H](O)[C@@H](n5ccnc5)CC(=O)[C@]6(C)[C@H]4CC[C@]23C)C1,2.6,52 nM,19 nM,2.7,,
46 nM,CC1=C(CO[Si](c2ccccc2)(c2ccccc2)C(C)(C)C)C(=O)O[C@@H]([C@@H](C)[C@H]2CC[C@H]3[C@@H]4C[C@H]5O[C@]56[C@@H](O)C=CC(=O)[C@]6(C)[C@H]4CC[C@]23C)C1,49.9,2300 nM,29 nM,79.1,,
> 100 nM,CC[Si](CC)(CC)OCC1=C(C)C[C@H]([C@@H](C)[C@H]2CC[C@H]3[C@@H]4C[C@H]5O[C@]56[C@@H](O)C=CC(=O)[C@]6(C)[C@H]4CC[C@]23C)OC1=O,,30 nM,12.8 nM,2.3,,
34 nM,CC1=C(CO[Si](C)(C)C(C)C)C(=O)O[C@@H]([C@@H](C)[C@H]2CC[C@H]3[C@@H]4C[C@H]5O[C@]56[C@@H](O)C=CC(=O)[C@]6(C)[C@H]4CC[C@]23C)C1,191,6500 nM,35 nM,186,,
35 nM,CC[Si](CC)(CC)OCC1=C(C)C[C@H]([C@@H](C)[C@H]2CC[C@H]3[C@@H]4C[C@H]5O[C@]56C(=O)C=CC(=O)[C@]6(C)[C@H]4CC[C@]23C)OC1=O,53.5,1870 nM,20 nM,93.5,,
35 nM,CC1=C(CO[Si](C(C)C)(C(C)C)C(C)C)C(=O)O[C@@H]([C@@H](C)[C@H]2CC[C@H]3[C@@H]4C[C@H]5O[C@]56C(=O)C=CC(=O)[C@]6(C)[C@H]4CC[C@]23C)C1,1.1,37.5 nM,35 nM,1.1,,
1.5 nM,CCCCCCCC[Si](C)(C)OCC1=C(C)C[C@H]([C@@H](C)[C@H]2CC[C@H]3[C@@H]4C[C@H]5O[C@]56[C@@H](O[Si](C)(C)CCCCCCCC)C=CC(=O)[C@]6(C)[C@H]4CC[C@]23C)OC1=O,212,318 nM,24.9 nM,12.8,,
43 nM,CC1=C(CO[Si](C)(C)C(C)C)C(=O)O[C@@H]([C@@H](C)[C@H]2CC[C@H]3[C@@H]4C[C@H]5O[C@]56C(=O)C=CC(=O)[C@]6(C)[C@H]4CC[C@]23C)C1,49.8,2140 nM,34 nM,62.9,,
30 nM,CC1=C(CO[Si](C(C)C)(C(C)C)C(C)C)C(=O)O[C@@H]([C@@H](C)[C@H]2CC[C@H]3[C@@H]4C[C@H]5O[C@]56[C@@H](O)C=CC(=O)[C@]6(C)[C@H]4CC[C@]23C)C1,2.1,62 nM,62 nM,1,,
27 nM,CCCC[Si](CCCC)(CCCC)OCC1=C(C)C[C@H]([C@@H](C)[C@H]2CC[C@H]3[C@@H]4C[C@H]5O[C@]56[C@@H](O)C=CC(=O)[C@]6(C)[C@H]4CC[C@]23C)OC1=O,9.6,260 nM,22 nM,11.8,,
34 nM,CC1=C(CO)C(=O)O[C@@H]([C@@H](C)[C@H]2CC[C@H]3[C@@H]4C[C@H]5O[C@]56[C@@H](O[Si](C)(C)C(C)C)C=CC(=O)[C@]6(C)[C@H]4CC[C@]23C)C1,9.1,310 nM,23 nM,13.5,,
69 nM,CCC[Si](CCC)(CCC)OCC1=C(C)C[C@H]([C@@H](C)[C@H]2CC[C@H]3[C@@H]4C[C@H]5O[C@]56C(=O)C=CC(=O)[C@]6(C)[C@H]4CC[C@]23C)OC1=O,25.2,1740 nM,21 nM,82.9,,
53 nM,CCCC[Si](CCCC)(CCCC)OCC1=C(C)C[C@H]([C@@H](C)[C@H]2CC[C@H]3[C@@H]4C[C@H]5O[C@]56C(=O)C=CC(=O)[C@]6(C)[C@H]4CC[C@]23C)OC1=O,11.6,617 nM,> 100 nM,,,

Compound,IC50 (A2780),selectivity ratio [1],IC50 (ARPE-19),IC50 [2],selectivity ratio [3],Activity (Homo sapiens),Activity (A2780)
CC1=C(CO)C(=O)O[C@@H]([C@@H](C)[C@H]2CC[C@H]3[C@@H]4C[C@H]5O[C@]56C(=O)C=CC(=O)[C@]6(C)[C@H]4CC[C@]23C)C1,7.3 nM,4.3,32 nM,< 1 nM,> 32,,
